In ChEMBL document CHEMBL4196176, “Structure-Based Design of MptpB Inhibitors That Reduce Multidrug-Resistant Mycobacterium tuberculosis Survival and Infection Burden in Vivo” (J Med Chem, 2018):
Active and inactive are the calls of the source. The rule behind the calls is not given here.

What was measured:
[1] = molecular target: T1, Phosphotyrosine protein phosphatase (Mycobacterium tuberculosis, UniProt A0A045ISB3); experiment: Inhibition of Mycobacterium tuberculosis H37Rv His-tagged ptpB expressed in Escherichia coli BL21(DE3) using pNPP as substrate preincubated for 15 mins followed by substrate addition and measured after 15 mins
T1 sequence (A0A045ISB3 whole entry): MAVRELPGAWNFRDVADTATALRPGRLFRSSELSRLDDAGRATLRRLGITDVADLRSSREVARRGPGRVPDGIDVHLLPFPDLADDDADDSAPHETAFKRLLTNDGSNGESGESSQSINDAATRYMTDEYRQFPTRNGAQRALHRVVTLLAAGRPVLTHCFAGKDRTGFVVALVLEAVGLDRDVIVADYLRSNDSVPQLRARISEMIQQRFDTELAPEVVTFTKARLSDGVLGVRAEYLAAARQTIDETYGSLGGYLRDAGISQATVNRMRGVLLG

[2] = Inhibition of Mycobacterium tuberculosis H37Rv His-tagged ptpA expressed in Escherichia coli BL21(DE3) using pNPP as substrate preincubated for 15 mins followed by substrate addition and measured after 15 mins
Summary of the method: (§1)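 His-tagged MptpA/MptpB expressed in E. coli BL21(DE3); VHR and hPTP1B purified as GST fusions with the tag cleaved. 0.5 μg protein in Tris/BisTris/acetate buffer (pH 7 MptpB, 6.5 MptpA, 6 hPTP1B, 5 VHR) with compound at 0–250 μM, 15 min at room temperature. pNPP added to 0.35 mM for 15 min, quenched with NaOH, read at 405 nm against a pNP curve. No-enzyme blanks.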

[3] = molecular target: T2, Tyrosine-protein phosphatase non-receptor type 1 (Homo sapiens, UniProt P18031); experiment: Inhibition of human PTP1B using pNPP as substrate preincubated for 15 mins followed by substrate addition and measured after 15 mins
T2 sequence (P18031 whole entry): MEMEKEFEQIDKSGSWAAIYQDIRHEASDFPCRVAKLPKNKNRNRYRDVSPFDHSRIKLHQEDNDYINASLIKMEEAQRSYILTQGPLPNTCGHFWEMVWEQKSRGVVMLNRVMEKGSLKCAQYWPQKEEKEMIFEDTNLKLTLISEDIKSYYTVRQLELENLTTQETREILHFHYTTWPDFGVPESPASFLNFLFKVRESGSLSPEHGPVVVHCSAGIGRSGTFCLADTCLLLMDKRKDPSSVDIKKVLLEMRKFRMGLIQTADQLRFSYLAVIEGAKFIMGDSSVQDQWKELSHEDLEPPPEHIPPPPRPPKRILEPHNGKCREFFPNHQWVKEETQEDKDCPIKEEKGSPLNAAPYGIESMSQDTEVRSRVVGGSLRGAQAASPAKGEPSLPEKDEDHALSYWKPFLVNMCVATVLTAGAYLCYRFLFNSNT

[4] = molecular target: Dual specificity protein phosphatase 3 (Homo sapiens, UniProt P51452); experiment: Inhibition of human VHR using pNPP as substrate preincubated for 15 mins followed by substrate addition and measured after 15 mins; summary of the method: as §1
Sequence of Dual specificity protein phosphatase 3 (P51452 whole entry): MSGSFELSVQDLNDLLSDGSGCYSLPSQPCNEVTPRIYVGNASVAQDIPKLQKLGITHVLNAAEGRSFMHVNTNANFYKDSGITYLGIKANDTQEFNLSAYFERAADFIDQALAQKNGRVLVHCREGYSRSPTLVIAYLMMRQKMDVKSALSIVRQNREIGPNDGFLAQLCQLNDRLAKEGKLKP

J774.A1 = experiment: Cytotoxicity against mouse J774A.1 cells assessed as reduction in cell viability at 50 to 150 uM after 24 hrs by MTT assay; type: cell-based; details: j774.a1, 24 h
Summary of the method: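 MTT viability assay in J774A.1 cells seeded at 6 × 10^3/well and adhered overnight. Inhibitor in DMSO or DMSO only added for 24 h. MTT (5 mg/mL in PBS) added for 4 h, formazan dissolved in DMSO with Sorensen's glycine buffer, absorbance read at 570 nm.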

Cavia porcellus [5] = experiment: Cmax in Dunkin Hartley guinea pig at 4 mg/kg, ip after 0.5 hrs post dose; type: ADME, organism-based; parameters: dose 4 mg/kg, route intraperitoneal; details: in vivo
Cavia porcellus [6] = experiment: Half life in Dunkin Hartley guinea pig at 4 mg/kg, ip; type: ADME, organism-based; details: in vivo
Cavia porcellus [7] = experiment: AUCinfinity in Dunkin Hartley guinea pig at 4 mg/kg, ip; type: ADME, organism-based; parameters: dose 4 mg/kg, route intraperitoneal, time infinity; details: in vivo
Cavia porcellus [8] = experiment: Cmax in Dunkin Hartley guinea pig at 8 mg/kg, po after 0.25 hrs post dose; type: ADME, organism-based; parameters: dose 8 mg/kg, route oral; details: in vivo
Cavia porcellus [9] = experiment: Half life in Dunkin Hartley guinea pig at 8 mg/kg, po; type: ADME, organism-based; details: in vivo
Cavia porcellus [10] = experiment: AUCinfinity in Dunkin Hartley guinea pig at 8 mg/kg, po; type: ADME, organism-based; parameters: dose 8 mg/kg, route oral, time infinity; details: in vivo
Cavia porcellus [11] = experiment: Oral bioavailability in Dunkin Hartley guinea pig at 8 mg/kg; type: ADME, organism-based; details: in vivo
[12] = Kinetic solubility of the compound after 90 mins; type: physicochemical; details: 1.5 h
[13] = Permeability of the compound at 200 uM after 5 hrs by PAMPA assay; type: ADME; details: read-out: permeability
[14] = molecular target: T3, Phosphotyrosine protein phosphatase (Mycobacterium tuberculosis) (UniProt A0A045ISB3); experiment: Inhibition of Mycobacterium tuberculosis H37Rv ATCC 35837 ptpB infected in human THP1 cells assessed as reduction in intracellular bacterial burden at 20 to 100 uM after 72 hrs post infection relative to DMSO-treated control; type: cell-based
T3 sequence (whole entry): T1 sequence (A0A045ISB3 whole entry)
Summary of the method: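 PMA-differentiated THP1 cells (1 × 10^6/well) in RPMI with 10% FBS. Inhibitor (0, 20 or 80 μM in DMSO) added, then infected with thawed M. tuberculosis at MOI 1:1 for 3 h and washed 4 times. Medium and inhibitor renewed at 24 h. Cells lysed in 0.05% SDS at 72 h; CFU plated in duplicate and counted after 3 weeks. Triplicate.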

Cavia porcellus [15] = experiment: Toxicity in Hartley Duncan guinea pig assessed as body weight increase at 50 to 100 mg/kg/day, po administered for 7 days; type: organism-based; details: in vivo, 168 h
Summary of the method: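 Male Hartley guinea pigs (n = 5) given the compound orally once daily for 7 days at 50 or 100 mg kg–1, as a pre-infection tolerability study. Animals were monitored for adverse drug effects and body-weight change. Plasma and lung drug levels were taken at 2 and 24 h after the last dose.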

[16] = test system: Mycobacterium tuberculosis; experiment: Antibacterial activity against Mycobacterium tuberculosis H37Rv infected in acute TB infection induced Hartley Duncan guinea pig model assessed as log reduction in bacterial burden in lungs at 100 mg/kg/day, po administered at 24 hrs post infection measured after 4 weeks post infection; type: functional
Summary of the method: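 Guinea pigs infected by aerosol with 96 CFU M. tuberculosis H37Rv, 4 per group. Compound (100 mg/kg) or vehicle given orally daily for 4 weeks from 24 h post infection. Lung bacterial burden measured relative to vehicle.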

[17] = test system: Mycobacterium tuberculosis; experiment: Antibacterial activity against Mycobacterium tuberculosis H37Rv infected in chronic TB infection induced Hartley Duncan guinea pig model assessed as log reduction in bacterial burden in lungs at 100 mg/kg/day, po administered at 24 hrs post infection measured after 4 weeks post infection; type: functional
Summary of the method: (§2)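 Guinea pigs infected by aerosol with 63 CFU M. tuberculosis, 5 per group, and left untreated for 28 days; baseline lung and spleen burden taken at day 28. Compound (100 mg/kg) or vehicle then given orally daily for 4 weeks. Lung and spleen CFU compared with vehicle.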

[18] = test system: Mycobacterium tuberculosis; experiment: Antibacterial activity against Mycobacterium tuberculosis H37Rv infected in chronic TB infection induced Hartley Duncan guinea pig model assessed as log reduction in bacterial burden in spleen at 100 mg/kg/day, po administered at 24 hrs post infection measured after 4 weeks post infection; type: functional; summary of the method: as §2
[19] = test system: Mycobacterium tuberculosis; experiment: (§3) Antimycobacterial activity against Mycobacterium tuberculosis H37Rv infected in chronic TB infection induced Hartley Duncan guinea pig model assessed as reduction in necrotic lesions in lungs at 100 mg/kg/day, po administered at 24 hrs post infection measured after 56 days post infection by hematoxylin and eosin staining-based assay; type: functional, organism-based
Summary of the method: (§4)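 Chronic aerosol model (63 CFU; oral 100 mg/kg daily for 4 weeks from day 28). Lungs and spleens inspected at 56 days post infection. Tissue fixed in formalin, paraffin-embedded, cut at about 5 μm and stained with hematoxylin and eosin; lesions and granulomas compared with vehicle.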

[20] = test system: Mycobacterium tuberculosis; experiment: as §3, with “spleen” for “lungs”; type: functional, organism-based; summary of the method: as §4
[21] = test system: Mycobacterium tuberculosis; experiment: as §3, with “of granulomatous infiltration” for “in necrotic lesions”; type: functional, organism-based; summary of the method: as §4
[22] = test system: Mycobacterium tuberculosis; experiment: as §3, with “reduction of granulomatous infiltration” for “reduction”, “spleen” for “necrotic lesions in lungs”; type: functional, organism-based; summary of the method: as §4
[23] = molecular target: T3, Phosphotyrosine protein phosphatase (Mycobacterium tuberculosis); experiment: Inhibition of RFP expressing Mycobacterium tuberculosis H37Rv ATCC 35837 ptpB infected in mouse RAW264.7 cells assessed as prolongation association of PI3P to FYVE2X-FGFP on bacterial phagosome at 80 uM by live-cell imaging method; type: cell-based
Summary of the method: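 RAW264.7 cells transfected with EGFP-2xFYVE plasmid using JetPEI. Next day infected with RFP-M. tuberculosis H37Rv at MOI 5:1, with compound at 80 μM added together with the bacteria. Imaged live immediately, every 30 s, to follow PI3P on phagosomes.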

[24] = Plasma concentration in Hartley Duncan guinea pig at 100 mg/kg, po measured at 2 hrs; type: ADME, organism-based, Cavia porcellus
Summary of the method: (§5)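 Guinea pigs (n = 5) given 100 mg/kg orally once daily for 7 days. Plasma and lung drug levels measured at 2 h and at 24 h after the last dose, as peak and trough.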

[25] = Drug uptake in Hartley Duncan guinea pig lungs at 100 mg/kg, po measured at 2 hrs; type: ADME, organism-based, Cavia porcellus; details: lung, read-out: Drug uptake; summary of the method: as §5
[26] = Plasma concentration in Hartley Duncan guinea pig at 100 mg/kg, po measured at 24 hrs; type: ADME, organism-based, Cavia porcellus; summary of the method: as §5
[27] = Selectivity ratio of IC50 for human PTP1B to IC50 for Mycobacterium tuberculosis H37Rv His-tagged ptpB
[28] = molecular target: T3, Phosphotyrosine protein phosphatase (Mycobacterium tuberculosis); experiment: Inhibition of Mycobacterium tuberculosis H37Rv ATCC 35837 ptpB infected in human THP1 cells assessed as reduction in intracellular bacterial burden at 10 to 80 uM after 72 hrs post infection relative to DMSO-treated control; type: cell-based
Summary of the method: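 PMA-differentiated THP1 cells (1 × 10^6/well, RPMI with 10% FBS and 4 mM L-glutamine) received inhibitor in DMSO, then thawed M. tuberculosis at MOI 1:1. Washed after 3 h; medium and inhibitor renewed at 24 h. At 72 h, lysed in 0.05% SDS; 10-fold dilutions plated in duplicate on 7H10, CFU counted after 3 weeks at 37 °C; triplicate experiments.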

O=C(O)c1noc(-c2ccccc2)c1-c1cccc(-c2ccc(O)c(F)c2)c1
IC50 [1]: 1.5 µM | IC50 [2]: 35.3 µM | IC50 [3]: > 100 µM | IC50 [4]: 40.2 µM | Activity (J774.A1): Non-Toxic

Cc1onc(C(=O)O)c1-c1cccc(-c2cc(Cl)c(O)c(Cl)c2)c1
Cmax (Cavia porcellus [5]): 31519 ng/mL | t1/2 (Cavia porcellus [6]): 1.4 h | AUC (Cavia porcellus [7]): 71.854 µg·h/mL | Cmax (Cavia porcellus [8]): 111099 ng/mL | t1/2 (Cavia porcellus [9]): 5.1 h | AUC (Cavia porcellus [10]): 230.407 µg·h/mL | F (Cavia porcellus [11]): 156% | Kinetic_solubility [12]: 200 µM | Papp at 5 h, 200 µM [13]: 7.81 ×10⁻⁶ cm/s | inhibition [14]: < 63% | Activity (Cavia porcellus [15]): > 5% | Activity [16]: 0.9 deltalog10CFU | Activity [17]: 1 deltalog10CFU | Activity [18]: 1 deltalog10CFU | Activity [19]: Active | Activity [20]: Active | Activity [21]: Active | Activity [22]: Active | TIME [23]: < 0.2 h | concentration at 2 h [24]: 1750 ng/mL | concentration at 2 h [25]: 623 ng/g | concentration at 24 h [26]: 35 ng/mL

O=C(O)c1noc(-c2ccccc2)c1-c1cccc(-c2ccc(O)cc2)c1
IC50 [1]: 2.8 µM | IC50 [2]: 74 µM | IC50 [3]: > 100 µM | IC50 [4]: 54 µM | Activity (J774.A1): Non-Toxic

O=C(O)c1noc(-c2ccccc2)c1-c1ccccc1
IC50 [1]: 17 µM | IC50 [3]: 100 µM | Ratio IC50 [27]: 5.9

COc1cccc(-c2c(C(=O)O)noc2-c2ccccc2)c1
IC50 [1]: 38 µM

COC(=O)c1c(O)cccc1OC/C=C/c1cccc(-c2cc(C(=O)O)no2)c1 [ISOXAZOLECARBOXYLIC ACID]
IC50 [1]: 7 µM | inhibition [28]: Active

O=C(O)c1noc(-c2ccccc2)c1-c1cccc(O)c1
IC50 [1]: 85 µM
